Test results reported in ChEMBL document CHEMBL1151460, “Identification and evaluation of a highly effective fusion inhibitor for human metapneumovirus” (Antimicrob Agents Chemother, 2008).
Activity calls are given as the source filed them. No cut-off for these calls is given here. Where a SMILES comes first, the peptide text is derived from it.

Experiments:
Human metapneumovirus = assay: Antiviral activity against hMPV C-85473 infected in rhesus monkey LLC-MK2 cells after 3 days by RT-PCR; type: functional, organism-based; conditions: C-85473, LLC-MK2, 72 h
How it was run: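 Twofold serial dilutions of peptide mixed with 107 TCID50 virus in infection medium (Opti-MEM with 2 µg/ml trypsin) and added to LLC-MK2 cells. After 2 h, medium replaced with fresh medium containing the same peptide dilutions. Supernatants collected on day 3 and N gene quantified by real-time RT-PCR (TaqMan). IC50 from triplicate experiments.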

LLC-MK2 = assay: Cytotoxicity against rhesus monkey LLC-MK2 cells at 9 uM after 3 days by MTT assay; type: cell-based, Macaca mulatta; conditions: llc-mk2, 72 h
How it was run: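 Serial peptide dilutions in hMPV infection medium applied to LLC-MK2 cells for 3 days. MTT (1 mg/ml) added for 2 h at 37°C, dye solubilized in acidic isopropanol, absorbance read at 570. Absorbance below that of control cells taken as cytotoxicity.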

Mus musculus [1] = organism: Mus musculus; assay: Effect on pulmonary inflammation in BALB/c mouse lung assessed as change in peribronchiolar inflammation after 5 days by histopathological analysis; type: functional, organism-based
How it was run: (§1)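 Female BALB/c mice, 4-6 weeks old, received intranasal hMPV C-85473 (2 x 106 TCID50/ml, 70 µl) or PBS, with or without 7 µM synthetic peptide by the same route. Six lungs/group taken on day 5, fixed in 10% buffered formalin, paraffin-embedded, cut at 5 µm, stained with H&E. Each inflammation type scored on a 0-4 scale.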

Mus musculus [2] = organism: Mus musculus; assay: Effect on pulmonary inflammation in BALB/c mouse lung assessed as change in perivascular inflammation after 5 days by histopathological analysis; type: functional, organism-based; how it was run: as §1
Mus musculus [3] = organism: Mus musculus; assay: Effect on airway obstruction in hMPV infected BALB/c mouse assessed as decrease in enhanced pause treated simultaneously with viral challenge

Structure (SMILES)	IC50 (Human metapneumovirus)	Activity (LLC-MK2)	Activity (Mus musculus [1])	Activity (Mus musculus [2])	Activity (Mus musculus [3])
CC[C@H](C)[C@H](NC(=O)[C@H](CCCNC(=N)N)NC(=O)[C@H](CC(N)=O)NC(=O)[C@H](CO)NC(=O)[C@H](CCC(N)=O)NC(=O)[C@H](CC(=O)O)NC(=O)[C@@H](NC(=O)[C@H](CC(C)C)NC(=O)[C@H](C)NC(=O)[C@H](CCC(N)=O)NC(=O)[C@H](CO)NC(=O)[C@H](CC(N)=O)NC(=O)[C@H](CCC(=O)O)NC(=O)[C@@H](NC(=O)[C@H](CO)NC(=O)[C@H](CCC(=O)O)NC(=O)[C@H](Cc1ccccc1)NC(=O)[C@@H](NC(=O)[C@H](CCC(N)=O)NC(=O)[C@H](CC(=O)O)NC(=O)[C@H](CC(C)C)NC(=O)[C@H](C)NC(=O)[C@@H](NC(=O)[C@@H](N)CC(N)=O)C(C)C)C(C)C)[C@@H](C)CC)C(C)C)C(=O)N[C@@H](CC(C)C)C(=O)N[C@@H](CO)C(=O)N[C@@H](CO)C(=O)N[C@@H](C)C(=O)O (H-NVALDQVFESIENSQALVDQSNRILSSA-OH)	> 9 µM	Not Active	inactive	inactive	inactive
CC[C@H](C)[C@H](NC(=O)[C@H](C)NC(=O)[C@@H](NC(=O)[C@@H](NC(=O)[C@H](CCC(=O)O)NC(=O)[C@H](CO)NC(=O)[C@H](CCC(=O)O)NC(=O)[C@@H](N)CC(C)C)C(C)C)[C@@H](C)O)C(=O)N[C@@H](CCCCN)C(=O)N[C@@H](CC(N)=O)C(=O)N[C@@H](C)C(=O)N[C@@H](CC(C)C)C(=O)N[C@@H](CCCCN)C(=O)N[C@@H](CCCCN)C(=O)N[C@H](C(=O)N[C@@H](CC(N)=O)C(=O)N[C@@H](CCC(=O)O)C(=O)N[C@@H](C)C(=O)N[C@H](C(=O)N[C@@H](CO)C(=O)N[C@H](C(=O)N[C@@H](CC(C)C)C(=O)NCC(=O)N[C@@H](CC(N)=O)C(=O)NCC(=O)N[C@H](C(=O)N[C@@H](CCCNC(=N)N)C(=O)N[C@H](C(=O)N[C@@H](CC(C)C)C(=O)N[C@@H](C)C(=O)N[C@H](C(=O)N[C@@H](C)C(=O)N[C@H](C(=O)N[C@@H](CCCNC(=N)N)C(=O)N[C@@H](CCC(=O)O)C(=O)O)C(C)C)[C@@H](C)O)C(C)C)C(C)C)[C@@H](C)O)C(C)C)[C@@H](C)O (H-LESEVTAIKNALKKTNEAVSTLGNGVRVLATAVRE-OH)	3.24 µM	Not Active	–	–	–
CC[C@H](C)[C@H](NC(=O)[C@H](CCCNC(=N)N)NC(=O)[C@H](CC(N)=O)NC(=O)[C@H](CO)NC(=O)[C@H](CCC(N)=O)NC(=O)[C@H](CC(=O)O)NC(=O)[C@@H](NC(=O)[C@H](CC(C)C)NC(=O)[C@H](C)NC(=O)[C@H](CCC(N)=O)NC(=O)[C@H](CO)NC(=O)[C@H](CC(N)=O)NC(=O)[C@H](CCC(=O)O)NC(=O)[C@@H](NC(=O)[C@H](CO)NC(=O)[C@H](CCC(=O)O)NC(=O)[C@H](Cc1ccccc1)NC(=O)[C@@H](NC(=O)[C@H](CCC(N)=O)NC(=O)[C@H](CC(=O)O)NC(=O)[C@H](CC(C)C)NC(=O)[C@H](C)NC(=O)[C@@H](NC(=O)[C@H](CC(N)=O)NC(=O)[C@H](Cc1ccccc1)NC(=O)[C@H](CCC(N)=O)NC(=O)[C@H](CC(=O)O)NC(=O)[C@H](CCC(=O)O)NC(=O)[C@@H]1CCCN1)C(C)C)C(C)C)[C@@H](C)CC)C(C)C)C(=O)N[C@@H](CC(C)C)C(=O)N[C@@H](CO)C(=O)N[C@@H](CO)C(=O)N[C@@H](C)C(=O)N[C@@H](CCC(=O)O)C(=O)N[C@@H](CCCCN)C(=O)NCC(=O)N[C@@H](CC(N)=O)C(=O)N[C@H](C(=O)NCC(=O)O)[C@@H](C)O (H-PEDQFNVALDQVFESIENSQALVDQSNRILSSAEKGNTG-OH)	3.31 µM	Not Active	–	–	–
CC[C@H](C)[C@H](NC(=O)[C@H](CCCNC(=N)N)NC(=O)[C@H](CC(N)=O)NC(=O)[C@H](CO)NC(=O)[C@H](CCC(N)=O)NC(=O)[C@H](CC(=O)O)NC(=O)[C@@H](NC(=O)[C@H](CC(C)C)NC(=O)[C@H](C)NC(=O)[C@H](CCC(N)=O)NC(=O)[C@H](CO)NC(=O)[C@H](CC(N)=O)NC(=O)[C@H](CCC(=O)O)NC(=O)[C@@H](NC(=O)[C@H](CO)NC(=O)[C@H](CCC(=O)O)NC(=O)[C@H](Cc1ccccc1)NC(=O)[C@@H](NC(=O)[C@H](CCC(N)=O)NC(=O)[C@H](CC(=O)O)NC(=O)[C@H](CC(C)C)NC(=O)[C@H](C)NC(=O)[C@@H](NC(=O)[C@H](CC(N)=O)NC(=O)[C@@H](N)Cc1ccccc1)C(C)C)C(C)C)[C@@H](C)CC)C(C)C)C(=O)N[C@@H](CC(C)C)C(=O)N[C@@H](CO)C(=O)N[C@@H](CO)C(=O)N[C@@H](C)C(=O)N[C@@H](CCC(=O)O)C(=O)O (H-FNVALDQVFESIENSQALVDQSNRILSSAE-OH)	> 9 µM	Not Active	–	–	–
CC[C@H](C)[C@H](NC(=O)[C@H](CCCNC(=N)N)NC(=O)[C@H](CC(N)=O)NC(=O)[C@H](CO)NC(=O)[C@H](CCC(N)=O)NC(=O)[C@H](CC(=O)O)NC(=O)[C@@H](NC(=O)[C@H](CC(C)C)NC(=O)[C@H](C)NC(=O)[C@H](CCC(N)=O)NC(=O)[C@H](CO)NC(=O)[C@H](CC(N)=O)NC(=O)[C@H](CCC(=O)O)NC(=O)[C@@H](NC(=O)[C@H](CO)NC(=O)[C@H](CCC(=O)O)NC(=O)[C@H](Cc1ccccc1)NC(=O)[C@@H](NC(=O)[C@H](CCC(N)=O)NC(=O)[C@H](CC(=O)O)NC(=O)[C@H](CC(C)C)NC(=O)[C@H](C)NC(=O)[C@@H](NC(=O)[C@H](CC(N)=O)NC(=O)[C@@H](N)Cc1ccccc1)C(C)C)C(C)C)[C@@H](C)CC)C(C)C)C(=O)N[C@@H](CC(C)C)C(=O)N[C@@H](CO)C(=O)N[C@@H](CO)C(=O)N[C@@H](C)C(=O)N[C@@H](CCC(=O)O)C(=O)N[C@@H](CCCCN)C(=O)NCC(=O)N[C@@H](CC(N)=O)C(=O)N[C@H](C(=O)NCC(=O)O)[C@@H](C)O (H-FNVALDQVFESIENSQALVDQSNRILSSAEKGNTG-OH)	1.52 µM	Not Active	–	–	–
CC[C@H](C)[C@H](NC(=O)[C@H](CCCNC(=N)N)NC(=O)[C@H](CC(N)=O)NC(=O)[C@H](CO)NC(=O)[C@H](CCC(N)=O)NC(=O)[C@H](CC(=O)O)NC(=O)[C@@H](NC(=O)[C@H](CC(C)C)NC(=O)[C@H](C)NC(=O)[C@H](CCC(N)=O)NC(=O)[C@H](CO)NC(=O)[C@H](CC(N)=O)NC(=O)[C@H](CCC(=O)O)NC(=O)[C@@H](NC(=O)[C@H](CO)NC(=O)[C@H](CCC(=O)O)NC(=O)[C@H](Cc1ccccc1)NC(=O)[C@@H](NC(=O)[C@H](CCC(N)=O)NC(=O)[C@H](CC(=O)O)NC(=O)[C@H](CC(C)C)NC(=O)[C@H](C)NC(=O)[C@@H](NC(=O)[C@H](CC(N)=O)NC(=O)[C@@H](N)Cc1ccccc1)C(C)C)C(C)C)[C@@H](C)CC)C(C)C)C(=O)N[C@@H](CC(C)C)C(=O)N[C@@H](CO)C(=O)N[C@@H](CO)C(=O)N[C@@H](C)C(=O)N[C@@H](CCC(=O)O)C(=O)N[C@@H](CCCCN)C(=O)NCC(=O)N[C@@H](CC(N)=O)C(=O)O (H-FNVALDQVFESIENSQALVDQSNRILSSAEKGN-OH)	> 9 µM	Not Active	–	–	–
